Assay [1] concerns the target T1, Polyunsaturated fatty acid 5-lipoxygenase (Homo sapiens) (UniProt P09917).
T1 sequence (whole entry): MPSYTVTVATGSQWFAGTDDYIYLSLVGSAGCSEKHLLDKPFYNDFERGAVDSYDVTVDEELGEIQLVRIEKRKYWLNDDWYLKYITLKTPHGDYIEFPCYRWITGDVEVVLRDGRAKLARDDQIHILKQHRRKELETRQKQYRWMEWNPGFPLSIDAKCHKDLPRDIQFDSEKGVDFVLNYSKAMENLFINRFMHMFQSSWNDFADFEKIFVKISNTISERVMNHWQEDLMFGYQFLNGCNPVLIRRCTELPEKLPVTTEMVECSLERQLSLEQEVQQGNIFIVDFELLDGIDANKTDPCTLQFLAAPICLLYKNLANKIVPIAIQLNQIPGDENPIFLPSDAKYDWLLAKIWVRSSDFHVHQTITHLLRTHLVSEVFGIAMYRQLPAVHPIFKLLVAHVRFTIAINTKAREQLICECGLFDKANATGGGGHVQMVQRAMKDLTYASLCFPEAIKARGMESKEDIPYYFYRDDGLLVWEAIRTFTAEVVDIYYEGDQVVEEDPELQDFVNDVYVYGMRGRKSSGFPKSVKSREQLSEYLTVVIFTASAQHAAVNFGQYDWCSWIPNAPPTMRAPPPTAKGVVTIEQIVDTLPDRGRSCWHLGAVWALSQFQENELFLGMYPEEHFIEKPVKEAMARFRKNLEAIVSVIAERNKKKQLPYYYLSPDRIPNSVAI
Kind of assay: Inhibition of 5-LOX at 100 uM after 5 mins. The method, boiled down: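 Tested in an anti-inflammatory panel against Cox-1, Cox-2 and 5-Lox.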

The target of assay [2] is Prostaglandin G/H synthase 1 (Homo sapiens) (UniProt P23219). To be noted: at 100 µM.
Chain of Prostaglandin G/H synthase 1 (Homo sapiens) (P23219 whole entry): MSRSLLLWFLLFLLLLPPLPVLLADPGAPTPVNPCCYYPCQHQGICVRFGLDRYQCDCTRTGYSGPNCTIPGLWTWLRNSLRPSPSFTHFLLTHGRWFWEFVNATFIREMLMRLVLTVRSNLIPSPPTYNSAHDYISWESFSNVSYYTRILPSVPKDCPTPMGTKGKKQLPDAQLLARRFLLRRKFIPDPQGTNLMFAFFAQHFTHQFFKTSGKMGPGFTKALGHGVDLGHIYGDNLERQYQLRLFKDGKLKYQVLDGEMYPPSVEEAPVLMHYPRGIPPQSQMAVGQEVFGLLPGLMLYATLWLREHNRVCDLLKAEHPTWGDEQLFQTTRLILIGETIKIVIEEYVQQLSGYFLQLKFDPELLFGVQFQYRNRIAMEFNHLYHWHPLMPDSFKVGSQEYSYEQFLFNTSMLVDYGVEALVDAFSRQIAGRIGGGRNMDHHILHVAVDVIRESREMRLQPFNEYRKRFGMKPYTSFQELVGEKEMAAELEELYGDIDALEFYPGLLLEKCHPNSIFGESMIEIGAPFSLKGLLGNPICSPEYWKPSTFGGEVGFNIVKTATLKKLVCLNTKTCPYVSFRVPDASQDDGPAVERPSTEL
The test system of the next assay is PANC-1. The assay can be described thus: Cytotoxicity against human PANC1 cells after 48 hrs by MTT assay. It is filed as functional, cell-based. To be noted: PANC-1, 48 h. In general terms: Formazan colour is commonly taken as a measure of viable cells.
The next assay relates to HL-60. Kind of assay: Cytotoxicity against human HL60 cells after 48 hrs by MTT assay. It is filed as functional, cell-based. To be noted: HL-60, 48 h.

Structures are written as SMILES.

Take `CO[C@@H]1O[C@@H](O)[C@H]2C3C[C@H]4c5[nH]c6ccccc6c5C[C@@H]([C@@H]31)N4[C@H]2C` [ALSTOYUNINE B]: the inhibition was determined as 33.5% in assay [1] and 26.8% in assay [2]. Moreover, the IC50 in the assay on PANC-1 and in the assay on HL-60 was more than 40 µM each time.
For `CO[C@@H]1O[C@@H](O)[C@@H]2C3C[C@H]4c5[nH]c6ccccc6c5C[C@@H]2N4[C@@H](C)[C@H]31` [ALSTOYUNINE A], the inhibition in assay [1] stood at 38.4%; in assay [2], 27.8%. Moreover, the concentration for half-maximal inhibition (IC50) in the assay with PANC-1 and with HL-60 was more than 40 µM in each case.
For the molecule `CC(=O)OC1C2C3C[C@H]4C5=[N+](C)c6ccccc6[C@]51C[C@@H]2[N+]4([O-])[C@@H](C)[C@@H]3C(=O)[O-]` (some centres not stated), the inhibition is less than 0% in assay [1] and 45% in assay [2]. The IC50 in the assay on PANC-1 and in the assay with HL-60 was more than 40 µM in each case.
In the case of `CC[C@@]12CC(C(=O)OC)=C3Nc4cc(OC)ccc4[C@@]34CCN(C[C@@H](Cl)[C@@H]1O)[C@@H]24` [ALSTOYUNINE H], the values for the inhibition in assay [1] and in assay [2] were 0.84% and less than 0%, respectively. Further, the IC50 in the assay with PANC-1 and with HL-60 was more than 40 µM throughout.
As to `C/C=C1/C[N+]2([O-])[C@H]3CC1C1C(OC(C)=O)[C@@]4(C[C@@H]12)C3=Nc1ccccc14` (some centres not stated) [ALSTOYUNINE E], the inhibition in assay [1] was 77.2%; in assay [2] it was 41.8%. Besides, the IC50 in the assay on PANC-1 and in the assay with HL-60 was more than 40 µM each time.
Consider `CC[C@@]12CC(C(=O)OC)=C3Nc4cc(OC)ccc4[C@@]34CCN(C(=O)[C@@H]3O[C@@H]31)[C@@H]24` [ALSTOYUNINE G], for which the inhibition was less than 0% in assay [1] and 37.2% in assay [2]. For the same molecule, the IC50 with PANC-1 and in the assay with HL-60 was more than 40 µM in each case.
On to `COC(C)[C@H]1C2C[C@H]3C4=Nc5ccccc5[C@]45C[C@@H](C2C5OC(C)=O)N3[C@@H]1O` (some centres not stated) [ALSTOYUNINE F], for which the inhibition in assay [1] is 61.8%; in assay [2] it was 39.8%. For the same molecule, the IC50 in the assay on PANC-1 was found to be 21.7 µM; in the assay with HL-60, 3.89 µM.
Taken in the same sequence, the figures for `CC(=O)OC1C2C3C[C@H]4C5=[N+]([O-])c6ccccc6[C@]51C[C@@H]2[N+]4([O-])[C@@H](C)[C@@H]3C(=O)O` (some centres not stated) [ALSTOYUNINE D] were less than 0%, 39.3%, more than 40 µM and more than 40 µM.

As usually defined, the inhibition is the relative decrease from the control value, in per cent. Read a high inhibition as a response far below the control. Broadly, the IC50 is the concentration needed to halve the response being measured. Read a low IC50 as greater potency.

The record behind these values is ChEMBL document CHEMBL1154300, “Monoterpenoid indole alkaloids from Alstonia yunnanensis” (J Nat Prod, 2009).
